Assay results as given in PMC6447837 (Cancer Science, 2019).

Columns and labels:
[1] = test system: cleaved caspase‐3; test: Immunohistochemistry of xenograft tumor tissues; type: in vivo, NOD‐SCID mice; details: xenograft models; LY‐1816 40 mg/kg/d p.o., gemcitabine 80 mg/kg/wk; IHC
Method in brief: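 Aspc‑1 or Bxpc‑3 s.c. tumors in NOD‑SCID mice were dosed p.o. daily from about 200 mm³, with vehicle controls. At study end, tumors were resected. Frozen sections were immunostained and imaged by light microscopy, and cleaved caspase‑3‑positive cells were counted.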

[2] = test system: HPAF‐II; test: MTT antiviability assay; type: cell-based; details: Homo sapiens, 72 h
[3] = test system: Capan‐2; test: MTT antiviability assay; type: cell-based; details: Homo sapiens, Capan-2, 72 h
[4] = test system: Bxpc‐3 cells; test: Annexin V/PI apoptosis assay; type: cell-based, human; details: 24 hours
Method in brief: (§1)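 Cells were treated with a range of concentrations for 24 hours, washed with PBS, then stained with annexin V‑FITC and propidium iodide for 15 minutes in the dark. […] Early (annexin V) and late (PI) apoptotic cells are reported as percentages, mean of n = 3 with SD.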

[5] = test system: Bxpc‐3 cells; test: Colony formation assay; type: cell-based, human; details: 18 days
Method in brief: (§2)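 Cells were seeded at 5000-8000 per well and treated with test compound the next day, from DMSO stocks diluted in medium. Medium with vehicle or compound was replaced every 4 days. Cells were then methanol-fixed and crystal violet-stained. Colonies of more than 50 cells were counted under an inverted microscope and expressed as a percentage of colony numbers. Mean of n = 3, with SD.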

[6] = test system: Aspc‐1 cells; test: EdU incorporation; type: cell-based, human; details: 24 hours
Method in brief: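 Cells were seeded overnight at 5000-8000 per well in 96-well plates, then exposed to test compound for 24 h. Cells were then incubated with EdU followed by Hoechst, using a commercial kit per manufacturer's instructions. EdU marks proliferating cells and Hoechst marks nuclei. The read-out was the percentage of EdU-positive cells, as mean of n = 3 with SD.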

[7] = test system: plc/prf/5; details: plc/prf/5, Hepatocarcinoma; ref Zhang et al (2016) 35; cited from earlier work
[8] = test system: Aspc‐1 cells; test: Annexin V/PI apoptosis assay; type: cell-based, human; details: 24 hours
Method in brief: as §1

[9] = test system: A375; test: MTT antiviability assay; type: cell-based; details: Homo sapiens, A-375, 72 h
[10] = test system: Bxpc‐3 xenograft; test: Subcutaneous xenograft model; type: in vivo, NOD‐SCID mice; details: Bxpc‐3 model
Method in brief: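 Female NOD‑SCID mice bearing s.c. right‑flank tumors (5 × 10⁶–1 × 10⁷ cells injected) were randomized at 100–200 mm³ (6–7 per group). They received test compound in 25% PEG400/5% DMSO/water by oral gavage once daily for 18 days, or vehicle. Tumors were measured by caliper every 3 days, with volume = length × width² × 0.5.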

[11] = test system: HL‐60; details: HL‐60, Acute myeloid leukemia; mean ± SD; ref Zhang et al (2016) 35; cited from earlier work
[12] = target: Lck (Homo sapiens, UniProt P06239); test: Radiometric kinase IC50 assay; type: biochemical
Chain of Lck (P06239 whole entry): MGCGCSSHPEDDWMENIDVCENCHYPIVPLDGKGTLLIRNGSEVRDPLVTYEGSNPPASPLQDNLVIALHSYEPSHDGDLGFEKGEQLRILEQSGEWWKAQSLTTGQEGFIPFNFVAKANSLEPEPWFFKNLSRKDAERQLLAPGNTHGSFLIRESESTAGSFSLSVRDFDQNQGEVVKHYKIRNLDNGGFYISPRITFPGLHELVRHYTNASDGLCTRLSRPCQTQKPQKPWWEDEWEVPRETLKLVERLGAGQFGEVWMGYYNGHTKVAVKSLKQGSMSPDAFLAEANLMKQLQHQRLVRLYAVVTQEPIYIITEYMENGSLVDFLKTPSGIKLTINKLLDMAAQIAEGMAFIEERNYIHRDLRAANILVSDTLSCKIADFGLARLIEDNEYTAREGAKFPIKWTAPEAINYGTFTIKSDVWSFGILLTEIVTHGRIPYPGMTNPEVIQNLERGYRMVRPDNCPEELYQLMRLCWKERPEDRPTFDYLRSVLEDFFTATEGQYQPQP

[13] = test system: FOSL1; test: Immunohistochemistry of xenograft tumor tissues; type: in vivo, NOD‐SCID mice; details: Aspc‐1 and Bxpc‐3 models; LY‐1816 and dasatinib 40 mg/kg/d p.o., gemcitabine 80 mg/kg/wk; IHC
Method in brief: (§3)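 Six-week-old female NOD-SCID mice received 5 × 10⁶ to 1 × 10⁷ cells s.c. in the right flank. Treatment began at about 200 mm³. Test compound (40 mg/kg/d) was given once daily by oral gavage in 25% PEG400 plus 5% DMSO in water. Tumors were resected at the end of dosing. Frozen sections were immunostained and imaged by light microscopy.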

[14] = test system: SW1990; test: MTT antiviability assay; type: cell-based; details: Homo sapiens, SW1990, 72 h
[15] = test system: Aspc‐1 cells; test: Colony formation assay; type: cell-based, human; details: 14 days
Method in brief: as §2

[16] = test system: RAMOS; details: Lymphoma, ref Zhang et al (2016) 35; cited from earlier work
[17] = test system: Aspc‐1; test: MTT antiviability assay; type: cell-based; details: Homo sapiens, ASPC1, 72 h
[18] = test system: Bxpc‐3 cells; test: Transwell invasion assay; type: cell-based, human
Method in brief: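 Inserts were precoated with polymerized collagen type I. Cells were seeded on the insert bottom in serum‑free medium with serial dilutions of test compound or vehicle, with 10% FBS medium in the lower chamber. After one day, cells were stained with calcein‑AM and optical sections taken at 10‑μm intervals. Invasion was scored as cells moving >20 μm into collagen; n = 3, mean with SD.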

[19] = target: Src (Homo sapiens, UniProt P12931); type: cell-based; details: 12 hours, western blot
Chain of Src (P12931 whole entry): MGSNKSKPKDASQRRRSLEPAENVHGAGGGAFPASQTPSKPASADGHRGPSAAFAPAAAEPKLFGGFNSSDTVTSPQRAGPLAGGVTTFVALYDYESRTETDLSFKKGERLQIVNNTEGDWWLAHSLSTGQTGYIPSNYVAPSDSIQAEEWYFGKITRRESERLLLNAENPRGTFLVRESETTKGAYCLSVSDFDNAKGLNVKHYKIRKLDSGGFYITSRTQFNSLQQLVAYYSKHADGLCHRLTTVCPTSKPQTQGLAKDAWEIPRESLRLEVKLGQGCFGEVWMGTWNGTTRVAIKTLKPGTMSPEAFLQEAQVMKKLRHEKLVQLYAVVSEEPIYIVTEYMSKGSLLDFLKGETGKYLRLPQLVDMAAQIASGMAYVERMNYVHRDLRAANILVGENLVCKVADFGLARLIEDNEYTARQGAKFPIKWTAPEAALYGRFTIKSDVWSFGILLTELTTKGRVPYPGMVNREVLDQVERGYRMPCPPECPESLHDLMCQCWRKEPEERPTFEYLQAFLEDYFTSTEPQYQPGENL

[20] = test system: DU145; details: DU145, Prostate carcinoma; ref Zhang et al (2016) 35; cited from earlier work
[21] = target: 205 other kinases; test: Radiometric kinase assay, remaining panel; type: biochemical, human; details: 205 other kinases of the panel; did not show activity
[22] = test system: STAT3; test: Immunohistochemistry of xenograft tumor tissues; type: in vivo, NOD‐SCID mice; details: Aspc‐1 and Bxpc‐3 models; LY‐1816 and dasatinib 40 mg/kg/d p.o., gemcitabine 80 mg/kg/wk; IHC
Method in brief: as §3

[23] = test system: BT474; details: BT474, Breast cancer; ref Zhang et al (2016) 35; cited from earlier work
[24] = test system: HT29; details: HT29, Colorectal carcinoma; mean ± SD; ref Zhang et al (2016) 35; cited from earlier work
[25] = Body weight during treatment in xenograft models; type: in vivo, NOD‐SCID mice; details: Aspc‐1 and Bxpc‐3 xenograft models; 20 or 40 mg/kg/d p.o., 18 days
Method in brief: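 Six‑week‑old female NOD‑SCID mice received 5 × 10⁶–1 × 10⁷ cells s.c. in the right flank and were grouped (6 per group) at about 200 mm³. Test compound in 25% (v/v) PEG400 plus 5% DMSO in deionized water was given by oral gavage once daily for 18 days, alongside vehicle controls. Mean body weight with SD was recorded.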

[26] = target: Yes (Homo sapiens, UniProt P07947); test: Radiometric kinase IC50 assay; type: biochemical
Chain of Yes (P07947 whole entry): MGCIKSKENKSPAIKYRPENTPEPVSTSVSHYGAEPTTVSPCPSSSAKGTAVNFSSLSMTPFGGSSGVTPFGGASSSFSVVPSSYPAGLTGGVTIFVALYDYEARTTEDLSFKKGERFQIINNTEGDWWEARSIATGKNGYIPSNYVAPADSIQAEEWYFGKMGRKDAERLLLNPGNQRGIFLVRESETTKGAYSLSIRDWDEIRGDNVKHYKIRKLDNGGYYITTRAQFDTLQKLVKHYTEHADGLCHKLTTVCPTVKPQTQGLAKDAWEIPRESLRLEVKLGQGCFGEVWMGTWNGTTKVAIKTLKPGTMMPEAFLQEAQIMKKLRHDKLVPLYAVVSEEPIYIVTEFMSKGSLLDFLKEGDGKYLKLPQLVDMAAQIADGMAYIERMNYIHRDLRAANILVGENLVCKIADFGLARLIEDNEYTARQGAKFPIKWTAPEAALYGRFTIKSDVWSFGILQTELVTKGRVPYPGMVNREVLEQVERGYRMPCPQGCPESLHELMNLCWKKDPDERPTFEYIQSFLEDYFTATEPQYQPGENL

Compound: Cc1ccc(NC(=O)c2ccc(C)c(C(F)(F)F)c2)cc1C#Cc1nn(C2CCC(O)CC2)c2ncnc(N)c12 (stereo not shown) [LY‐1816, N‐(3‐((4‐amino‐1‐(4‐hydroxycyclohexyl)‐1H‐pyrazolo[3,4‐d]pyrimidin‐3‐yl)ethynyl)‐4‐methylphenyl)‐4‐methyl‐3‐(trifluoromethyl)benzamide]
- cleaved caspase‐3 stain in tumor tissues [1]: considerable ability to induce apoptosis
- IC50 [2]: 215 ± 31 nM
- IC50 [3]: 97 ± 14 nM
- apoptosis (annexin V and PI‐positive populations) [4]: significantly increased the annexin V and PI‐positive populations
- colony growth [5]: significantly inhibited the colony growth
- DNA replication (EdU) [6]: dose‐dependently suppress the DNA replication
- IC50 [7]: ~10000 nM
- apoptosis (annexin V and PI‐positive populations) [8]: significantly increased the annexin V and PI‐positive populations
- IC50 [9]: 134 ± 2 nM
- tumor‐inhibition rate ([10]; 40 mg/kg daily, orally, 18 days): > 90%
- antitumor activity ([10]; LY‐1816 20 or 40 mg/kg/d p.o., dasatinib 40 mg/kg/d p.o., gemcitabine 80 mg/kg once a week): dose‐dependent tumor inhibitory activities
- IC50 [11]: 31 ± 12 nM
- IC50 [12]: 14 nM
- expression of FOSL1 in tumor tissues [13]: evidently reduced
- IC50 [14]: 42 ± 53 nM
- colony growth [15]: significantly inhibited the colony growth
- IC50 [16]: ~10000 nM
- IC50 [17]: 54 ± 8 nM
- cell invasion [18]: significantly suppressed the invasion
- phosphorylation of Src ([19]; 10 PDAC cell lines): potently inhibited the phosphorylation of Src
- Src phosphorylation ([19]; HT29 and HCT116 cells): relatively weak potency
- IC50 [20]: > 10000 nM
- IC50 [21]: > 10000 nM
- phosphorylation of STAT3 in tumor tissues [22]: evidently reduced the phosphorylation of Src and STAT3
- IC50 [23]: > 10000 nM
- IC50 [24]: 231 ± 12 nM
- body weight [25]: no significant decrease in body weight
- IC50 [26]: 1 nM
